In ChEMBL document CHEMBL3046169, “Synthesis and bioactivity study of 2-acylamino-substituted N'-benzylbenzohydrazide derivatives” (2012):
Converted amounts (≈) assume the structure as drawn. The source made the active and inactive calls. No cut-off for these calls is given here.

Columns and labels:
[1] = test system: Tetranychus cinnabarinus; experiment: Pesticidal activity against Tetranychus cinnabarinus (carmine spider mite) third- instar larvae grown on Phaseolus vulgaris leaves assessed as pest mortality at 600 mg/L measured 48 hr post compound exposure; type: functional
Method in brief: (§1)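 More than 20 third-instar mite larvae on Phaseolus vulgaris leaves dipped 5 s in compound solutions (water with 0.05% Triton X-100), excess liquor removed. Larvae held at 25 ± 1 °C in illumination box; mortality read at 48 h. Primary screen at 600 mg L⁻¹, follow-up at 400, 200, 100, 50 and 25 mg L⁻¹ with LC50 calculated. Triplicate tests.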

[2] = test system: Tetranychus cinnabarinus; experiment: Pesticidal activity against Tetranychus cinnabarinus (carmine spider mite) third- instar larvae grown on Phaseolus vulgaris leaves assessed as pest mortality measured 48 hr post compound exposure; type: functional; method in brief: as §1
[3] = test system: Tetranychus cinnabarinus; experiment: Pesticidal activity against Tetranychus cinnabarinus (carmine spider mite) third- instar larvae grown on Phaseolus vulgaris leaves assessed as conversion of corpus colour to black at 25 to 400 mg/L measured 48 hr post compound exposure; type: functional, organism-based
Method in brief: (§2)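 Mite larvae (>20 third-instar on Phaseolus vulgaris leaves) leaf-dipped 5 s in compound at 400, 200, 100, 50 or 25 mg L⁻¹ in water with 0.05% Triton X-100, kept at 25 ± 1 °C. Movement of larvae observed at 1 h; corpse colour change to black observed at 48 h after treatment.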

[4] = test system: Tetranychus cinnabarinus; experiment: Pesticidal activity against Tetranychus cinnabarinus (carmine spider mite) third- instar larvae grown on Phaseolus vulgaris leaves assessed as pest mortality at 25 mg/L measured 48 hr post compound exposure; type: functional; method in brief: as §1
[5] = test system: Tetranychus cinnabarinus; experiment: Pesticidal activity against Tetranychus cinnabarinus (carmine spider mite) third- instar larvae grown on Phaseolus vulgaris leaves assessed as reduction in larval movement at 25 to 400 mg/L measured 1 hr post compound exposure; type: functional, organism-based; method in brief: as §2
[6] = test system: Aphis gossypii; experiment: Pesticidal activity against Aphis gossypii (cotton aphid) third-instar nymphae grown on tender Hibiscus syriacus leaves assessed as pest mortality at 600 mg/L measured 24 hr post compound exposure; type: functional; conditions: in Hibiscus syriacus
Method in brief: (§3)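 Leaf-dip bioassay: over 30 healthy apterous third-instar nymphs on tender Hibiscus syriacus leaves dipped 5 s in compound diluted in distilled water with 0.05% Triton X-100, excess fluid removed. Held in illumination box at 25 ± 1 °C; mortality scored after 24 h. Tests in triplicate.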

[7] = test system: Plutella xylostella; experiment: Pesticidal activity against Plutella xylostella (diamondback moth) second-instar larvae grown on cruciferous vegetables leaves leaves as pest mortality at 600 mg/L measured 48 hr post compound exposure; type: functional
Method in brief: (§4)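 Over 20 second-instar larvae on cruciferous vegetable leaves dipped 5 s in compound diluted in distilled water containing 0.05% Triton X-100, excess liquid removed. Kept in illumination box at 25 ± 1 °C; mortality recorded 48 h after treatment. Each test in triplicate.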

[8] = test system: Tetranychus cinnabarinus; experiment: Pesticidal activity against Tetranychus cinnabarinus (carmine spider mite) third- instar larvae grown on Phaseolus vulgaris leaves assessed as pest mortality at 400 mg/L measured 48 hr post compound exposure; type: functional; method in brief: as §1
[9] = test system: Tetranychus cinnabarinus; experiment: Pesticidal activity against Tetranychus cinnabarinus (carmine spider mite) third- instar larvae grown on Phaseolus vulgaris leaves assessed as pest mortality at 100 mg/L measured 48 hr post compound exposure; type: functional; method in brief: as §1
[10] = test system: Tetranychus cinnabarinus; experiment: Pesticidal activity against Tetranychus cinnabarinus (carmine spider mite) third- instar larvae grown on Phaseolus vulgaris leaves assessed as pest mortality at 50 mg/L measured 48 hr post compound exposure; type: functional; method in brief: as §1
[11] = test system: Tetranychus cinnabarinus; experiment: Pesticidal activity against Tetranychus cinnabarinus (carmine spider mite) third- instar larvae grown on Phaseolus vulgaris leaves assessed as pest mortality at 200 mg/L measured 48 hr post compound exposure; type: functional; method in brief: as §1
[12] = test system: Aphis gossypii; experiment: Pesticidal activity against Aphis gossypii (cotton aphid) third-instar nymphae grown on tender Hibiscus syriacus leaves assessed as pest mortality at 200 mg/L measured 24 hr post compound exposure; type: functional; conditions: in Hibiscus syriacus; method in brief: as §3
[13] = test system: Plutella xylostella; experiment: Pesticidal activity against Plutella xylostella (diamondback moth) second-instar larvae grown on cruciferous vegetables leaves leaves as pest mortality at 0.2 mg/L measured 48 hr post compound exposure; type: functional; method in brief: as §4
[14] = test system: Aphis gossypii; experiment: Pesticidal activity against Aphis gossypii (cotton aphid) third-instar nymphae grown on tender Hibiscus syriacus leaves assessed as pest mortality at 2 mg/L measured 24 hr post compound exposure; type: functional; conditions: in Hibiscus syriacus; method in brief: as §3

Compound	mortality at 600 µg/mL [1] [%]	mortality at 600 µg/mL [6] [%]	mortality at 600 µg/mL [7] [%]	also measured
Cc1cc(Br)cc(C(=O)NNCc2cccc(C(F)(F)F)c2)c1NC(=O)CC(C)(C)C	100	18.7	40	LC50 [2]: 89.8 µg/mL (≈ 179 µM); Activity [3]: Active; mortality at 25 µg/mL [4]: 26%; Activity [5]: Active; mortality at 400 µg/mL [8]: 93.3%; mortality at 100 µg/mL [9]: 43.3%; mortality at 50 µg/mL [10]: 38.4%; mortality at 200 µg/mL [11]: 64.4%
CNC(=O)c1cc(Cl)cc(C)c1NC(=O)c1cc(Br)nn1-c1ncccc1Cl [CHLORANTRANILIPROLE]	–	–	–	LC50 [2]: 633 µg/mL (≈ 1310 µM); mortality at 25 µg/mL [4]: 7.4%; mortality at 400 µg/mL [8]: 40.7%; mortality at 100 µg/mL [9]: 17.2%; mortality at 200 µg/mL [12]: 91.3%; mortality at 50 µg/mL [10]: 13.2%; mortality at 0.2 µg/mL [13]: 100%; mortality at 200 µg/mL [11]: 29.9%
Cc1cccc(C(=O)NNCc2cccc(C(F)(F)F)c2)c1NC(=O)CC(C)(C)C	57.9	94.2	40	–
Cc1cc(Cl)cc(C(=O)NNCc2ccc(Cl)nc2)c1NC(=O)C(C)(C)CCl	47.1	30.6	16	–
Cc1cc(Br)cc(C(=O)NNCc2ccc(Cl)nc2)c1NC(=O)C(C)(C)C	19.3	96.2	64	–
Cc1cc(Cl)cc(C(=O)NNCc2ccc(F)cc2)c1NC(=O)C(C)(C)C	73.8	41.5	88	–
Cc1cc(Cl)cc(C(=O)NNCc2ccccc2F)c1NC(=O)C(C)(C)CCl	61.1	70.2	100	–
Cc1cc(Cl)cc(C(=O)NNCc2ccccc2Cl)c1NC(=O)C(C)(C)C	100	51.7	76	LC50 [2]: 43.8 µg/mL (≈ 107 µM); Activity [3]: Active; mortality at 25 µg/mL [4]: 30.9%; Activity [5]: Active; mortality at 400 µg/mL [8]: 97.8%; mortality at 100 µg/mL [9]: 60.8%; mortality at 50 µg/mL [10]: 62.5%; mortality at 200 µg/mL [11]: 82.2%
Cc1cc(Br)cc(C(=O)NNCc2ccccc2Cl)c1NC(=O)C(C)(C)CCl	95.7	8.5	76	LC50 [2]: 51.7 µg/mL (≈ 106 µM); Activity [3]: Active; mortality at 25 µg/mL [4]: 36.5%; Activity [5]: Active; mortality at 400 µg/mL [8]: 89.6%; mortality at 100 µg/mL [9]: 62.6%; mortality at 50 µg/mL [10]: 44.9%; mortality at 200 µg/mL [11]: 83.6%
CC(C)(C)C(=O)Nc1ccc(Cl)cc1C(=O)NNCc1cccc(C(F)(F)F)c1	73.8	28.9	28	–
Cc1cc(Cl)cc(C(=O)NNCc2ccccc2Cl)c1NC(=O)CC(C)(C)C	100	65.5	52	LC50 [2]: 27.9 µg/mL (≈ 66.1 µM); Activity [3]: Active; mortality at 25 µg/mL [4]: 38.4%; Activity [5]: Active; mortality at 400 µg/mL [8]: 92.2%; mortality at 100 µg/mL [9]: 80.4%; mortality at 50 µg/mL [10]: 74.1%; mortality at 200 µg/mL [11]: 86.4%
Cc1cc(Cl)cc(C(=O)NNCc2ccccc2)c1NC(=O)C(C)(C)C	92.5	52.4	34	–
Cc1cc(Br)cc(C(=O)NNCc2ccccc2Cl)c1NC(=O)CC(C)(C)C	11.6	88	76	–
Cc1cccc(C(=O)NNCc2ccccc2Cl)c1NC(=O)C(C)(C)CCl	46.7	68.8	22	–
Cc1cc(Br)cc(C(=O)NNCc2ccccc2)c1NC(=O)C(C)(C)CCl	20.3	84.6	52	–
Cc1cc(Br)cc(C(=O)NNCc2ccccc2Cl)c1NC(=O)C(C)(C)C	40.1	49.1	64	–
Cc1cccc(C(=O)NNCc2ccc(Cl)cc2Cl)c1NC(=O)C(C)(C)C	52.9	89.4	50	–
Cc1cc(Br)cc(C(=O)NNCc2ccccc2)c1NC(=O)C(C)(C)C	64.9	86.1	50	–
Cc1cc(Cl)cc(C(=O)NNCc2ccccc2)c1NC(=O)CC(C)(C)C	70.1	70.4	94	–
Cc1cc(Br)cc(C(=O)NNCc2ccccc2)c1NC(=O)CC(C)(C)C	78.1	96.6	22	–
Cc1cc(Cl)cc(C(=O)NNCc2ccccc2Cl)c1NC(=O)C(C)(C)CCl	11	14.5	64	–
Cc1cc(Cl)cc(C(=O)NNCc2ccc(Cl)cc2Cl)c1NC(=O)CC(C)(C)C	88.8	62	88	–
Cc1cc(Cl)cc(C(=O)NNCc2cccc(C(F)(F)F)c2)c1NC(=O)C(C)(C)CCl	61.8	5.1	52	–
Cc1cc(Cl)cc(C(=O)NNCc2cccc(C(F)(F)F)c2)c1NC(=O)C(C)(C)C	8.6	68.3	40	–
CC(C)(C)c1ccc(CSc2cnn(C(C)(C)C)c(=O)c2Cl)cc1 [PYRIDABEN]	–	–	–	LC50 [2]: 5.5 µg/mL (≈ 15.1 µM); mortality at 25 µg/mL [4]: 97.7%; mortality at 400 µg/mL [8]: 100%; mortality at 100 µg/mL [9]: 100%; mortality at 50 µg/mL [10]: 100%; mortality at 200 µg/mL [11]: 100%
O=[N+]([O-])/N=C1\NCCN1Cc1ccc(Cl)nc1 [IMIDACLOPRID]	–	–	–	mortality at 2 µg/mL [14]: 100%
